# From ChEMBL document CHEMBL1125331, “6-Hydroxy-3-n-propyl-2,3,4,5-tetrahydro-1H-3-benzazepine and analogs: new centrally acting 5-HT1A receptor agonists” (J Med Chem, 1992)
# What was measured:
# [1] = target: T1, 5-hydroxytryptamine receptor 1A (Rattus norvegicus, UniProt P19327); assay: Inhibitory activity against 5-hydroxytryptamine 1A receptor in rats, using [3H]8-OH-DPAT as radioligand
# T1 sequence (P19327 whole entry): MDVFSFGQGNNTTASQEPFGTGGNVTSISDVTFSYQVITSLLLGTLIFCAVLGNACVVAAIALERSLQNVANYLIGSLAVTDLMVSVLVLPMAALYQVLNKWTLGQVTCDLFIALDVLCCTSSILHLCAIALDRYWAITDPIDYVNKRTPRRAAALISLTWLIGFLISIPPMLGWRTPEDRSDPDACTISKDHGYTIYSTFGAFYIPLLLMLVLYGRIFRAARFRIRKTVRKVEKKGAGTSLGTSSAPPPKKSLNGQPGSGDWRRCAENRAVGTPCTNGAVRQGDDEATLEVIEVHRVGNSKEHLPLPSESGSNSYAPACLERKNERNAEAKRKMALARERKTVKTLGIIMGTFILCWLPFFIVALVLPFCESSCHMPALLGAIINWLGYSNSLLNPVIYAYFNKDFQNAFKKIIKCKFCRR
# In short: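 Rat whole-brain membranes (minus brainstem and cerebellum) in 50 mM Tris pH 8.0 with 120 mM NaCl, 4 mM CaCl2, 4 mM MgCl2 and 10 μM pargyline. Rapid filtration, then scintillation counting. Nonspecific binding defined with 10 μM 5-HT. IC50 by semi-log plot and linear regression.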
# D(2) dopamine receptor = D(2) dopamine receptor (Rattus norvegicus, UniProt P61169); assay: Inhibitory activity against Dopamine receptor D2 in rats using [3H]spiperone as radioligand
# D(2) dopamine receptor, sequence (P61169 whole entry): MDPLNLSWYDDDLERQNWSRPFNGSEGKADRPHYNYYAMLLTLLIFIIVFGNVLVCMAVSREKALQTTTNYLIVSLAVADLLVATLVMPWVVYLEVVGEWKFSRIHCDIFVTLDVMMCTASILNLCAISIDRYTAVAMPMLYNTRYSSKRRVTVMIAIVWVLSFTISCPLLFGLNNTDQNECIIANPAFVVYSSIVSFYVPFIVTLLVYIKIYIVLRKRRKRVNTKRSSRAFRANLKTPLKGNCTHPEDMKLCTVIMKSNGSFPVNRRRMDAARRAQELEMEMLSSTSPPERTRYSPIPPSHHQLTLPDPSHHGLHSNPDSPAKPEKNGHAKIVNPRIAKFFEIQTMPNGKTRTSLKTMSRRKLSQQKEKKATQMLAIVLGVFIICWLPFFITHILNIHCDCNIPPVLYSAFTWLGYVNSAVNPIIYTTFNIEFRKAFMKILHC
# In short: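 Rat striatal membranes in 50 mM potassium phosphate buffer pH 7.4 were incubated with 0.5 nM [3H]spiperone for 10 min at 37 °C. Specific binding was defined with 10 μM 6,7-ADTN.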
# Rattus norvegicus [2] = assay: Effect evaluated in vivo on 5-HTP accumulation in limbic system at a dose 25 umol/kg (s.c.); format: functional
# In short: (§1)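 Male Sprague-Dawley rats (200–300 g) were pretreated with reserpine 5 mg/kg sc 18 h before. Test compound was given sc at 5 mL/kg in neutral solution. 5-HT synthesis rate was indexed by […] 5-HTP accumulation after decarboxylase inhibition with NSD 1015, measured by HPLC-electrochemical detection. Dose-response used 4–6 dose levels, n = 4.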
# Rattus norvegicus [3] = assay: Effect evaluated in vivo on 5-HTP accumulation in limbic system at a dose 6.25 umol/kg (s.c.); format: functional; in short: as §1
# Rattus norvegicus [4] = assay: Effect evaluated in vivo on NE synthesis in NE-rich hemispheres at a 0.20 dose uM/kg(sc); format: functional
# In short: (§2)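 Rats pretreated with reserpine 5 mg/kg sc 18 h before received test compound sc at 5 mL/kg in neutral solution. After decarboxylase inhibition with NSD 1015, dopa accumulation in hemispheres (mainly cortex) was measured by HPLC-electrochemical detection as an index of NE synthesis. Dose-response used 4–6 dose levels, n = 4.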
# Rattus norvegicus [5] = assay: Effect evaluated in vivo on NE synthesis in NE-rich hemispheres at a 0.39 dose uM/kg(sc); format: functional; in short: as §2
# Rattus norvegicus [6] = assay: Effect evaluated in vivo on NE synthesis in NE-rich hemispheres at a 1.56 dose uM/kg(sc); format: functional; in short: as §2
# Rattus norvegicus [7] = assay: Effect evaluated in vivo on NE synthesis in NE-rich hemispheres at a 25 dose uM/kg(sc); format: functional; in short: as §2
# Rattus norvegicus [8] = assay: Effect evaluated in vivo on NE synthesis in NE-rich hemispheres at a 6.25d ose uM/kg(sc); format: functional; in short: as §2
# Rattus norvegicus [9] = assay: Effect evaluated in vivo on 5-HTP accumulation in corpus striatum at a dose 25 umol/kg (s.c.); format: functional
# In short: (§3)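 Male Sprague-Dawley rats (200–300 g) were pretreated with reserpine 5 mg/kg sc 18 h beforehand. Test drug was given at neutral pH, 5 mL/kg. Aromatic amino acid decarboxylase was blocked with NSD 1015. 5-HTP in the dissected brain region was assayed by HPLC with electrochemical detection.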
# Rattus norvegicus [10] = assay: Effect evaluated in vivo on 5-HTP accumulation in limbic system after subcutaneous administration; format: functional; details: sc; in short: as §3
# Rattus norvegicus [11] = assay: Effect evaluated in vivo on NE synthesis in NE-rich hemispheres after subcutaneous administration; format: functional; details: sc; in short: as §2
# Rattus norvegicus [12] = assay: Effect evaluated in vivo on 5-HTP accumulation in corpus striatum at a dose 6.25 umol/kg (s.c.); format: functional; in short: as §3
# Rattus norvegicus [13] = assay: Effect evaluated in vivo on 5-HTP accumulation in limbic system at a dose 0.20 umol/kg (s.c.); format: functional; in short: as §3
# Rattus norvegicus [14] = assay: Effect evaluated in vivo on 5-HTP accumulation in limbic system at a dose 0.39 umol/kg (s.c.); format: functional; in short: as §3
# Rattus norvegicus [15] = assay: Effect evaluated in vivo on 5-HTP accumulation in limbic system at a dose 1.56 umol/kg (s.c.); format: functional; in short: as §1
# Rattus norvegicus [16] = assay: Effect evaluated in vivo on 5-HTP accumulation in corpus striatum after subcutaneous administration; format: functional; details: sc; in short: as §3
# Rattus norvegicus [17] = assay: Effect evaluated in vivo on 5-HTP accumulation in corpus striatum at a dose 0.20 umol/kg (s.c.); format: functional; in short: as §3
# Rattus norvegicus [18] = assay: The compound was tested in vivo for locomotor activity in rats at 25 umol/kg after subcutaneous administration; format: functional
# In short: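 Male Sprague-Dawley rats received reserpine 5 mg/kg sc in the neck 18 h before testing. Test compound was given sc in the neck (n = 4). Rats were placed singly in photocell motility meters immediately after dosing, and counts were accumulated over 30 min (tests 9 a.m.–1 p.m.). Gross behaviour, including 5-HT syndrome, was observed throughout.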
# Rattus norvegicus [19] = assay: Effect evaluated in vivo on 5-HTP accumulation in corpus striatum at a dose 0.39 umol/kg (s.c.); format: functional; in short: as §3
# Rattus norvegicus [20] = assay: Effect evaluated in vivo on 5-HTP accumulation in limbic system at a dose 3.1 umol/kg (s.c.); format: functional; in short: as §1
# Rattus norvegicus [21] = assay: Effect evaluated in vivo on 5-HTP accumulation in limbic system at a dose 50 umol/kg (s.c.); format: functional; in short: as §1
# Rattus norvegicus [22] = assay: Effect evaluated in vivo on 5-HTP accumulation in NE-rich hemispheres at a 0.20 dose uM/kg(sc); format: functional; in short: as §3
# Rattus norvegicus [23] = assay: Effect evaluated in vivo on 5-HTP accumulation in NE-rich hemispheres at a 0.78 dose uM/kg(sc); format: functional; in short: as §3
# Rattus norvegicus [24] = assay: Effect evaluated in vivo on 5-HTP accumulation in corpus striatum at a dose 12.5 umol/kg (s.c.); format: functional; in short: as §3
# Rattus norvegicus [25] = assay: Effect evaluated in vivo on 5-HTP accumulation in corpus striatum at a dose 3.1 umol/kg (s.c.); format: functional; in short: as §3
# Rattus norvegicus [26] = assay: Effect evaluated in vivo on 5-HTP accumulation in corpus striatum at a dose 50 umol/kg (s.c.); format: functional; in short: as §3
# Rattus norvegicus [27] = assay: Effect evaluated in vivo on 5-HTP accumulation in limbic system at a dose 0.78 umol/kg (s.c.); format: functional; in short: as §3
# Rattus norvegicus [28] = assay: Effect evaluated in vivo on 5-HTP accumulation in limbic system at a dose 12.5 umol/kg (s.c.); format: functional; in short: as §1
# Rattus norvegicus [29] = assay: Effect evaluated in vivo on 5-HTP accumulation in NE-rich hemispheres at a 12.5 dose uM/kg(sc); format: functional; in short: as §3
# Rattus norvegicus [30] = assay: Effect evaluated in vivo on 5-HTP accumulation in NE-rich hemispheres at a 3.1 dose uM/kg(sc); format: functional; in short: as §3
# Rattus norvegicus [31] = assay: Effect evaluated in vivo on 5-HTP accumulation in NE-rich hemispheres at a 50 dose uM/kg(sc); format: functional; in short: as §3
# Rattus norvegicus [32] = assay: Effect evaluated in vivo on 5-HTP accumulation in corpus striatum at a dose 0.78 umol/kg (s.c.); format: functional; in short: as §3
# Rattus norvegicus [33] = assay: The compound was tested in vivo for locomotor activity in rats at 0.2 umol/kg after subcutaneous administration
# Rattus norvegicus [34] = assay: Effect evaluated in vivo on 5-HTP accumulation in NE-rich hemispheres at a 0.80 dose uM/kg(sc); format: functional; in short: as §3
# Rattus norvegicus [35] = assay: Effect evaluated in vivo on 5-HTP accumulation in limbic system at a dose 0.80 umol/kg (s.c.); format: functional; in short: as §1
# Rattus norvegicus [36] = assay: Effect evaluated in vivo on 5-HTP accumulation in NE-rich hemispheres after subcutaneous administration; format: functional; details: sc; in short: as §3
# Rattus norvegicus [37] = assay: Effect evaluated in vivo on 5-HTP accumulation in corpus striatum at a dose 0.80 umol/kg (s.c.); format: functional; in short: as §3
SMILES,IC50 [1] [nM],IC50 (D(2) dopamine receptor) [nM],ED50 (Rattus norvegicus [10]) [µmol/kg],Control (Rattus norvegicus [13]) [%],ED50 (Rattus norvegicus [16]) [µmol/kg],Control (Rattus norvegicus [17]) [%],Control (Rattus norvegicus [20]) [%],Control (Rattus norvegicus [21]) [%],Control (Rattus norvegicus [24]) [%],Control (Rattus norvegicus [25]) [%],Control (Rattus norvegicus [26]) [%],Control (Rattus norvegicus [28]) [%],Control (Rattus norvegicus [29]) [%],Control (Rattus norvegicus [31]) [%],Locomotor activity (Rattus norvegicus [33]),other results
CCCN1CCc2cccc(O)c2CC1,81,> 100000,1.3,117,2.2,125,,,,,,,,,,Control (Rattus norvegicus [2]): 76%; Control (Rattus norvegicus [3]): 51%; Control (Rattus norvegicus [4]): 115%; Control (Rattus norvegicus [5]): 129%; Control (Rattus norvegicus [6]): 73%; Control (Rattus norvegicus [7]): 72%; Control (Rattus norvegicus [8]): 53%; Control (Rattus norvegicus [9]): 75%; ED50 (Rattus norvegicus [11]): 1.4 µmol/kg; Control (Rattus norvegicus [12]): 67%; Control (Rattus norvegicus [14]): 129%; Control (Rattus norvegicus [15]): 70%; Locomotor activity (Rattus norvegicus [18]): 102; Control (Rattus norvegicus [19]): 135%
COc1cccc2c1CCN(C)CC2,480,2300,,110,,98,108,67,74,89,72,86,76,80,8,Control (Rattus norvegicus [22]): 126%; Control (Rattus norvegicus [23]): 81%; Control (Rattus norvegicus [27]): 93%; Control (Rattus norvegicus [30]): 93%; Control (Rattus norvegicus [32]): 97%
CCCCN1CCc2ccc(O)cc2CC1,,,,,,,,119,,,106,,,114,,
CCN1CCc2cccc(O)c2CC1,630,14000,5,,6.5,,89,46,56,96,54,48,49,48,31,Control (Rattus norvegicus [34]): 108 µM/kg; Control (Rattus norvegicus [35]): 99%; ED50 (Rattus norvegicus [36]): 6 µmol/kg; Control (Rattus norvegicus [37]): 100%
